Experimental data pooled from the literature.
Compare with care: the assays were run in different laboratories.
Target: Serine/threonine-protein kinase Nek1 (NEK1, Homo sapiens, UniProt Q96PY6)
Residues used in one study (Q96PY6 1-1258): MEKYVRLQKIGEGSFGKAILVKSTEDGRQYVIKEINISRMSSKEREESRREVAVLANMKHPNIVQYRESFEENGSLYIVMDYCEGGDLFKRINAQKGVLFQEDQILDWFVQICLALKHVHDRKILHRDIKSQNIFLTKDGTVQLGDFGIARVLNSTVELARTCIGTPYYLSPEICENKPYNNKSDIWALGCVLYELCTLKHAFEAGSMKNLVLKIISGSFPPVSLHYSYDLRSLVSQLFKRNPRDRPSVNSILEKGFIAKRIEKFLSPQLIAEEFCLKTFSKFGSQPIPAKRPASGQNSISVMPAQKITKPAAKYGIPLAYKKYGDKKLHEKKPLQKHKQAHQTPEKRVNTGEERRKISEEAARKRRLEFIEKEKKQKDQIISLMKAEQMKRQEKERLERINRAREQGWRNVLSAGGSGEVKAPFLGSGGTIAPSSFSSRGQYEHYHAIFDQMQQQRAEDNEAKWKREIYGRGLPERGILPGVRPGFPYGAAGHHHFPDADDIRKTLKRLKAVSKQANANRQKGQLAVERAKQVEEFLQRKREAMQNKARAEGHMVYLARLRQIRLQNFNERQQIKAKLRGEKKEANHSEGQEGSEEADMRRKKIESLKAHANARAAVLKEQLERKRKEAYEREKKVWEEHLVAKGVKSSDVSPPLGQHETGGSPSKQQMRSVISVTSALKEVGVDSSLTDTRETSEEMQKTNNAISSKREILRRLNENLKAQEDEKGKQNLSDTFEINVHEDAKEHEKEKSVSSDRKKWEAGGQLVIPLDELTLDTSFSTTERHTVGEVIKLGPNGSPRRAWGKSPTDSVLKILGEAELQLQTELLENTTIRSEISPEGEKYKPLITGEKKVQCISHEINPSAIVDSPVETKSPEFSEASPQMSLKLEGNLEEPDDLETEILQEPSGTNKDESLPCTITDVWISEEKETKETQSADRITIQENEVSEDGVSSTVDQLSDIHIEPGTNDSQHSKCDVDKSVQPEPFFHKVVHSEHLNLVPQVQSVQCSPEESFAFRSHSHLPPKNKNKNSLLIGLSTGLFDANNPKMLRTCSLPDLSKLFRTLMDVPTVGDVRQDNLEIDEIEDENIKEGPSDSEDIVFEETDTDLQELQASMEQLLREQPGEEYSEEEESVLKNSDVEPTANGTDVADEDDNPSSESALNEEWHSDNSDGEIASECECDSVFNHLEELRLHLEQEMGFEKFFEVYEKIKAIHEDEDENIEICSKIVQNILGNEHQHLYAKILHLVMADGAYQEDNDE

`CC(C)(C)c1nc(-c2cccc(NS(=O)(=O)c3c(F)cccc3F)c2F)c(-c2ccnc(N)n2)s1` gave a remaining activity of 63% (enzyme activity; inhibitor; radiometric; 1 µM).
With `c1ccc(CNc2nc(N3CCOc4ccccc43)nc3c2CCCC3)cc1` the inhibition was -7.6% (target engagement in cells; inhibitor; chemoproteomics; 20 mM).
For `O=C(Nc1cnn(-c2csc(C(=O)NC3COC3)c2)c1)Nc1c(F)cccc1Cl`, the remaining activity was 77.2% (enzyme activity; inhibitor; 5 µM).
`COc1cccc2c(NCc3ccccc3)nc(-n3c(N)nc4ccccc43)nc12` has an inhibition of -13% (target engagement in cells; inhibitor; chemoproteomics; 20 mM).
`O=C1NC(=O)c2cc(Nc3ccc(F)cc3)c(Nc3ccc(F)cc3)cc21` has a remaining signal of 88% (cell-free assay; 0.5 µM).
`O=C(Nc1cnn(-c2csc(C(=O)NC3COC3)c2)c1)Nc1ccccc1Cl` gave a remaining activity of 112% (enzyme activity; inhibitor; 5 µM).
`O=C(Nc1cnc(Oc2ccc(F)cc2)nc1)N1CCc2ncccc2[C@@H]1c1ccc(F)cc1` gave a remaining binding of 84% (cell-free assay; competition with immobilised ligand; 1 µM).
`N#CCCc1ccc2c(c1)-c1[nH]c3ccc([N+](=O)[O-])cc3c1CC(=O)N2` gave a remaining signal of 132% (cell-free assay; 0.5 µM).
The remaining activity of `COc1cc(Cl)c(C(=O)N[C@@H](CN[C@H]2CC[C@@H](N)CC2)Cc2ccc(C#N)cc2)cc1-c1ccc(CN[C@H](C)c2ccc(C)cc2)o1` is reported as 93% (enzyme activity; inhibitor; 1 µM).
For `c1cnn2ncc(-c3ccnc(N4CCC45COC5)n3)c2c1`, the remaining binding was 100% (binding; 1 µM).
With `COc1cc2ncnc(Nc3ccc(Oc4ccccc4)cc3C)c2cc1OC` the inhibition was -2% (enzyme activity; inhibitor; 1 µM).
The remaining signal of `C[S+]([O-])c1ccc(-c2nc(-c3ccncc3)c(-c3ccc(F)cc3)[nH]2)cc1` (stereo not shown) is reported as 94.7% (cell-free assay; 0.5 µM).
With `Nc1c(C(=O)NCc2ccc(C(=O)NCCCC3CCCCC3)cc2)cnn1-c1ccccc1` the remaining binding was 84% (cell-free assay; competition with immobilised ligand; 0.1 µM).
The inhibition of `CCN1CCN(Cc2ccc(NC(=O)c3ccc(C)c(/C=C/c4cnc5[nH]ccc5c4OC)c3)cc2C(F)(F)F)CC1` is reported as -11.6% (target engagement in cells; inhibitor; chemoproteomics; A-375; 5 µM).
With `CNC(=O)c1ccc(Nc2ncc(C(F)(F)F)c(NCc3nccnc3N(C)S(C)(=O)=O)n2)cc1` the remaining binding was 75% (cell-free assay; competition with immobilised ligand; 0.1 µM).
`CN1CC(Oc2cnc(C#N)cc2-c2ccn3nc(NC(=O)C4CC4)cc3c2)C1` has an inhibition of 8% (enzyme activity; inhibitor; 1 µM).
For `CCOCCn1cc(C(=O)Nc2ccc(-n3nc(-c4cccnc4)cc3C(F)(F)F)cn2)ccc1=O`, the remaining binding was 100% (cell-free assay; competition with immobilised ligand; 1 µM).
`Cn1cnc(Br)c1C1=CN(c2ncnc3[nH]cnc23)CCS1` has an inhibition of 33.1% (enzyme activity; inhibitor; radiometric; 50 nM).
For `C[C@@H]1CN(c2cc(-c3nn(C)c4ccc(OC5(C)CC5)cc34)ncn2)C[C@H](C)O1`, the remaining binding was 83% (cell-free assay; competition with immobilised ligand; 1 µM).
With `CCN1CCN(Cc2ccc(NC(=O)c3ccc(C)c(Oc4ccnc5[nH]ccc45)c3)cc2C(F)(F)F)CC1` the inhibition was -10.4% (target engagement in cells; inhibitor; chemoproteomics; A-375; 0.5 µM).
`C[C@@H](c1cccc(C#N)c1)n1cc(Cl)cc(C(N)=O)c1=N` gave a remaining binding of 100% (cell-free assay; competition with immobilised ligand; 1 µM).
With `CC/C(=N\NC(=O)NCc1cccc(O)c1)c1ccc(O)c(C)c1O` the inhibition was -6% (enzyme activity; inhibitor; 0.1 µM).
